Source: ChEMBL document CHEMBL4270489, “Synthesis and in vitro and in vivo antitumour activity study of 11-hydroxyl esterified bergenin/cinnamic acid hybrids” (Eur J Med Chem, 2017)
Blank lines part the entries; values can stand above or below the compound they belong to. The source made the active and inactive calls. The calls are words filed in the database; no cut-off is given here.

Columns and labels:
PC-3 = experiment: Antiproliferative activity against human PC3 cells incubated for 48 to 72 hrs by MTT assay; format: functional, cell-based
Procedure, shortened: (§1)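 MTT assay. Cells were grown in DMEM with 10% heat-inactivated FBS at 37°C under 5% CO₂. They were seeded at 5000/well in 5% FBS DMEM for 24 h, then given compound in DMSO at 0.1, 1, 10 and 100 µmol/L for 72 h (the table footnote says 48 h). MTT was added for 4 h, formazan was dissolved in DMSO and read at 570 nm. IC₅₀ was from ≥3 independent runs; >100 μM was given if 50% inhibition was not reached.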

A549 = experiment: Antiproliferative activity against human A549 cells incubated for 48 to 72 hrs by MTT assay; format: functional, cell-based; procedure, shortened: as §1
SGC-7901 = experiment: Antiproliferative activity against human SGC7901 cells incubated for 48 to 72 hrs by MTT assay; format: functional, cell-based; procedure, shortened: as §1
MCF7 = experiment: Antiproliferative activity against human MCF7 cells incubated for 48 to 72 hrs by MTT assay; format: functional, cell-based; procedure, shortened: as §1
HepG2 [1] = experiment: Antiproliferative activity against human HepG2 cells incubated for 48 to 72 hrs by MTT assay; format: functional, cell-based; procedure, shortened: as §1
HepG2 [2] = experiment: Induction of cell cycle arrest in human HepG2 cells assessed as accumulation at G0/G1 phase at 2 umol/L incubated for 12 hrs by propidium iodide staining based flow cytometry (reference value: 64.31%); format: functional
HepG2 [3] = experiment: Induction of cell cycle arrest in human HepG2 cells assessed as accumulation at S phase at 2 umol/L incubated for 12 hrs by propidium iodide staining based flow cytometry (reference value: 25.28%); format: functional
HepG2 [4] = experiment: Induction of cell cycle arrest in human HepG2 cells assessed as accumulation at G2/M phase at 2 umol/L incubated for 12 hrs by propidium iodide staining based flow cytometry (reference value: 10.41%); format: functional
HepG2 [5] = experiment: Induction of cell cycle arrest in human HepG2 cells assessed as accumulation at G0/G1 phase at 2 umol/L incubated for 24 hrs by propidium iodide staining based flow cytometry (reference value: 64.31%); format: functional
HepG2 [6] = experiment: Induction of cell cycle arrest in human HepG2 cells assessed as accumulation at S phase at 2 umol/L incubated for 24 hrs by propidium iodide staining based flow cytometry (reference value: 25.28%); format: functional
HepG2 [7] = experiment: Induction of cell cycle arrest in human HepG2 cells assessed as accumulation at G2/M phase at 2 umol/L incubated for 24 hrs by propidium iodide staining based flow cytometry (reference value: 10.41%); format: functional
HepG2 [8] = experiment: Induction of apoptosis in human HepG2 cells at 1 umol/L incubated for 24 hrs by Annexin V-FITC/propidium iodide staining based flow cytometry (reference value: 1.96%); format: functional
HepG2 [9] = experiment: Induction of apoptosis in human HepG2 cells at 2 umol/L incubated for 24 hrs by Annexin V-FITC/propidium iodide staining based flow cytometry (reference value: 1.96%); format: functional
HepG2 [10] = experiment: Induction of apoptosis in human HepG2 cells at 4 umol/L incubated for 24 hrs by Annexin V-FITC/propidium iodide staining based flow cytometry (reference value: 1.96%); format: functional
Mus musculus [11] = experiment: Toxicity in Swiss mouse xenografted with […] assessed as increase in body weight at 15 mg/kg, ip dosed every day for 14 days; format: organism-based; conditions: in vivo, 336 h
Procedure, shortened: (§2)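 Female Swiss mice (20-22 g) bearing subcutaneous […] (3×10⁶ cells, right flank) were dosed intraperitoneally daily with saline, 15 or 30 mg/kg, or 5-FU 20 mg/kg (n = 6) and killed on day 14. Body weight was recorded daily. Thymus and spleen indexes were calculated as organ weight divided by final body weight. Mean ± S.E.M.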

Mus musculus [12] = experiment: Toxicity in Swiss mouse xenografted with […] assessed as effect on thymus index at 15 to 30 mg/kg, ip dosed every day for 14 days; format: organism-based; conditions: in vivo, 336 h; procedure, shortened: as §2
Mus musculus [13] = experiment: Toxicity in Swiss mouse xenografted with […] assessed as effect on spleen index at 15 to 30 mg/kg, ip dosed every day for 14 days; format: organism-based; conditions: in vivo, 336 h; procedure, shortened: as §2
HepG2 [14] = experiment: Induction of apoptosis in human HepG2 cells assessed as reduction in pro-caspase-3 protein expression at 1 to 8 umol/L incubated for 12 to 48 hrs by Western blot analysis; format: functional, cell-based
Procedure, shortened: (§3)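 Western blot. HepG2 cells were seeded at 5×10⁵/well with compound in 10% FBS at 37°C: 1, 2, 4 or 8 μM for 24 h, or 4 μmol/L over a time course. The vehicle was 0.5% DMSO. Cleared lysates were quantified by BCA and run on 10% SDS-PAGE, then transferred to PVDF. Membranes were blocked in 5% milk/TBST with primary antibodies at 1:2000 at 4°C, HRP secondary at 1:2000 for 2 h, and ECL detection. GAPDH served as loading control.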

HepG2 [15] = experiment: Induction of apoptosis in human HepG2 cells assessed as reduction in pro-caspase-9 protein expression at 1 to 8 umol/L incubated for 12 to 48 hrs by Western blot analysis; format: functional, cell-based; procedure, shortened: as §3
HepG2 [16] = experiment: Induction of apoptosis in human HepG2 cells assessed as reduction in Bcl2 protein expression at 1 to 8 umol/L incubated for 12 to 48 hrs by Western blot analysis; format: functional, cell-based; procedure, shortened: as §3
HepG2 [17] = experiment: Induction of apoptosis in human HepG2 cells assessed as reduction in Bcl-XL protein expression at 1 to 8 umol/L incubated for 12 to 48 hrs by Western blot analysis; format: functional, cell-based; procedure, shortened: as §3
HepG2 [18] = experiment: Induction of apoptosis in human HepG2 cells assessed as reduction in Akt protein expression at 1 to 8 umol/L incubated for 12 to 48 hrs by Western blot analysis; format: functional, cell-based; procedure, shortened: as §3
HepG2 [19] = experiment: Induction of apoptosis in human HepG2 cells assessed as reduction in Bcl2 protein expression by Western blot analysis; format: functional, cell-based; procedure, shortened: as §3
HepG2 [20] = experiment: Induction of apoptosis in human HepG2 cells assessed as reduction in Bcl-XL protein expression by Western blot analysis; format: functional, cell-based; procedure, shortened: as §3
HepG2 [21] = experiment: Induction of apoptosis in human HepG2 cells assessed as increase in Bax protein expression by Western blot analysis; format: functional, cell-based; procedure, shortened: as §3
HepG2 [22] = experiment: Induction of apoptosis in human HepG2 cells incubated for 24 hrs by Annexin V-FITC/propidium iodide staining based flow cytometry (reference value: 1.96%); format: functional, cell-based
Heps (mouse) [23] = experiment: Antitumour activity against murine HepS cells xenografted in Swiss mouse assessed as inhibition of tumor growth at 15 mg/kg, ip dosed every day for 14 days; conditions: 336 h, read-out: TGI
Heps (mouse) [24] = experiment: Antitumour activity against murine HepS cells xenografted in Swiss mouse assessed as inhibition of tumor growth at 30 mg/kg, ip dosed every day for 14 days; conditions: 336 h, read-out: TGI
Heps (mouse) [25] = experiment: Antitumour activity against murine HepS cells xenografted in Swiss mouse assessed as reduction in tumor size at 15 to 30 mg/kg, ip dosed every day for 14 days
HepG2 [26] = experiment: Induction of apoptosis in human HepG2 cells assessed as increase in p53 protein expression at 1 to 8 umol/L incubated for 12 to 48 hrs by Western blot analysis
Heps (mouse) [27] = experiment: Antitumour activity against murine HepS cells xenografted in Swiss mouse assessed as reduction in tumor weight at 15 to 30 mg/kg, ip dosed every day for 14 days

Compound: COc1c(O)cc2c(c1O)[C@@H]1O[C@H](COC(=O)/C=C/c3cc([N+](=O)[O-])cc([N+](=O)[O-])c3)[C@@H](O)[C@H](O)[C@H]1OC2=O
IC50 (PC-3): > 100 µM
IC50 (A549): > 100 µM
IC50 (SGC-7901): > 100 µM
IC50 (MCF7): > 100 µM
IC50 (HepG2 [1]): > 100 µM

Compound: COc1c(O)cc2c(c1O)[C@@H]1O[C@H](COC(=O)/C=C/c3ccc(Cl)cc3)[C@@H](O)[C@H](O)[C@H]1OC2=O
IC50 (PC-3): 86.5 µM
IC50 (A549): > 100 µM
IC50 (SGC-7901): > 100 µM
IC50 (MCF7): > 100 µM
IC50 (HepG2 [1]): > 100 µM

Compound: COc1c(O)cc2c(c1O)[C@@H]1O[C@H](COC(=O)/C=C/c3ccc([N+](=O)[O-])cc3)[C@@H](O)[C@H](O)[C@H]1OC2=O
IC50 (PC-3): > 100 µM
IC50 (A549): > 100 µM
IC50 (SGC-7901): > 100 µM
IC50 (MCF7): > 100 µM
IC50 (HepG2 [1]): > 100 µM

Compound: COc1ccc(/C=C/C(=O)OC[C@H]2O[C@H]3c4c(cc(O)c(OC)c4O)C(=O)O[C@@H]3[C@@H](O)[C@@H]2O)cc1
IC50 (PC-3): > 100 µM
IC50 (A549): 26.4 µM
IC50 (SGC-7901): 15.9 µM
IC50 (MCF7): 18.7 µM
IC50 (HepG2 [1]): 29.7 µM

Compound: COc1c(O)cc2c(c1O)[C@@H]1O[C@H](COC(=O)/C=C/c3cc(F)cc(F)c3)[C@@H](O)[C@H](O)[C@H]1OC2=O
IC50 (PC-3): 46.2 µM
IC50 (A549): 28.4 µM
IC50 (SGC-7901): > 100 µM
IC50 (MCF7): 72.1 µM
IC50 (HepG2 [1]): > 100 µM

The next compounds have a lower IC50 (PC-3) than those just listed; values first:

IC50 (PC-3): 12.1 µM
IC50 (A549): 5.46 µM
IC50 (SGC-7901): 7.53 µM
IC50 (MCF7): 11.7 µM
IC50 (HepG2 [1]): 6.62 µM
Compound: COc1cc(/C=C/C(=O)OC[C@H]2O[C@H]3c4c(cc(O)c(OC)c4O)C(=O)O[C@@H]3[C@@H](O)[C@@H]2O)cc(OC)c1OC

IC50 (PC-3): 26.3 µM
IC50 (A549): 12.3 µM
IC50 (SGC-7901): 27.8 µM
IC50 (MCF7): 6.25 µM
IC50 (HepG2 [1]): 16.8 µM
Compound: COc1cc(/C=C/C(=O)OC[C@H]2O[C@H]3c4c(cc(O)c(OC)c4O)C(=O)O[C@@H]3[C@@H](O)[C@@H]2O)cc(OC)c1

IC50 (PC-3): 27 µM
IC50 (A549): 10.7 µM
IC50 (SGC-7901): 8.32 µM
IC50 (MCF7): 7.34 µM
IC50 (HepG2 [1]): 5.23 µM
Compound: COc1c(O)cc2c(c1O)[C@@H]1O[C@H](COC(=O)/C=C/c3ccc(C#N)cc3)[C@@H](O)[C@H](O)[C@H]1OC2=O
Activity (HepG2 [2]): 57.64%
Activity (HepG2 [3]): 28.43%
Activity (HepG2 [4]): 13.93%
Activity (HepG2 [5]): 51.15%
Activity (HepG2 [6]): 19.92%
Activity (HepG2 [7]): 28.93%
Activity (HepG2 [8]): 5.58%
Activity (HepG2 [9]): 10.68%
Activity (HepG2 [10]): 20.68%
Activity (Mus musculus [11]): Non-Toxic
Activity (Mus musculus [12]): Non-Toxic
Activity (Mus musculus [13]): Non-Toxic
Activity (HepG2 [14]): Active
Activity (HepG2 [15]): Active
Activity (HepG2 [16]): Active
Activity (HepG2 [17]): Active
Activity (HepG2 [18]): Active
Activity (HepG2 [19]): Dose-dependent effect
Activity (HepG2 [20]): Dose-dependent effect
Activity (HepG2 [21]): Dose-dependent effect
Activity (HepG2 [22]): Dose-dependent effect
inhibition in vivo at 15 mg/kg (Heps (mouse) [23]): 45.4%
inhibition in vivo at 30 mg/kg (Heps (mouse) [24]): 61%
Activity (Heps (mouse) [25]): Dose-dependent effect
Activity (HepG2 [26]): Active
Activity (Heps (mouse) [27]): Dose-dependent effect
